ChEMBL document CHEMBL5712913, “Discovery of novel ATAD2 bromodomain inhibitors that trigger apoptosis and autophagy in breast cells by structure-based virtual screening” (J Enzyme Inhib Med Chem, 2020)
Active and inactive are the calls of the source. The calls are words filed in the database; no cut-off is given here.

Key:
[1] = test system: MDA-MB-231; test: Inhibition of ATAD2 in human MDA-MB-231 cells assessed as downregulation of c-myc phosphorylation at 2.5 uM by immuno chemistry analysis; type: cell-based
Procedure, shortened: (§1)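 MDA-MB-231 cells treated at 2.5 µM. Anti-ATAD2 or anti-p-cMyc primary (1:200 in PBS/1% BSA) applied overnight at 4 °C, then fluorescent secondary antibody 1 h at room temperature. Nuclei counterstained with DAPI, green signal imaged.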

[2] = test system: MDA-MB-231; test: Inhibition of ATAD2 in human MDA-MB-231 cells by measuring c-myc phosphorylation at 1.25 to 5 uM for 24 hrs by Western blot analysis; type: functional, cell-based; details: dose 1.25-5 µM
Procedure, shortened: (§2)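 MDA-MB-231 cells treated with 1.25, 2.5 and 5.0 µM for 24 h. Lysates separated on 10–15% SDS-PAGE and blotted to PVDF. c-Myc and p-cMyc detected with HRP/ECL, with β-actin as loading control.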

[3] = test system: MDA-MB-231; test: Induction of apoptosis in human MDA-MB-231 cells assessed as viable cells at 2.5 microM after 24 hrs by Annexin-V/PI staining based flow cytometry (Rvb= 93.17 %); type: functional; details: read-out: Activity
[4] = test system: MDA-MB-231; test: Induction of apoptosis in human MDA-MB-231 cells assessed as late apoptotic cells at 5 microM after 24 hrs by Annexin-V/PI staining based flow cytometry (Rvb= 2.46%); type: functional
[5] = test system: MDA-MB-231; test: Induction of apoptosis in human MDA-MB-231 cells assessed as increase of Bax expression after 24 hrs by Western blot assay; type: functional, cell-based; details: dose 1.25-5 µM
Procedure, shortened: (§3)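 MDA-MB-231 cells (DMEM, 10% FBS, 5% CO2) exposed to 1.25, 2.5 or 5 μM for 24 h. Adherent and floating cells lysed in Hepes 50 mM pH 7.4/1% Triton X-100 buffer with phosphatase and protease inhibitors. Equal protein run on 10–15% SDS-PAGE, transferred to PVDF, detected by HRP/ECL. Bands normalised to β-actin, compared with DMSO control by unpaired t-test.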

[6] = test system: MDA-MB-231; test: Induction of autophagy in human MDA-MB-231 cells assessed as aggregation of LC3 puncta after 24 hrs by immunofluorescence analysis; type: functional, cell-based
Procedure, shortened: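 MDA-MB-231 cells transfected with GFP/mRFP-LC3, then exposed to 2.5 µM for 24 h. LC3 puncta and autophagy ratio scored under a fluorescence microscope.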

[7] = test system: MDA-MB-231; test: Induction of apoptosis in human MDA-MB-231 cells assessed as late apoptotic cells at 2.5 microM after 24 hrs by Annexin-V/PI staining based flow cytometry (Rvb= 2.46%); type: functional
[8] = test system: MDA-MB-231; test: Induction of autophagy in human MDA-MB-231 cells assessed as downregulation of mTOR at ser2448 residue expression at 1.25 to 5 uM for 24 hrs by Western blot assay; type: functional, cell-based; details: dose 1.25-5 µM
Procedure, shortened: (§4)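 MDA-MB-231 cells treated with 1.25, 2.5 or 5 µM for 24 h. Lysates made in Hepes pH 7.4/Triton X-100 buffer with protease and phosphatase inhibitors, then run on SDS-PAGE, blotted to PVDF and detected by HRP/ECL. p-PI3K and p-mTOR Ser2448 bands normalised to β-actin.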

[9] = test system: MDA-MB-231; test: Induction of apoptosis in human MDA-MB-231 cells assessed as viable cells at 5 microM after 24 hrs by Annexin-V/PI staining based flow cytometry (Rvb= 93.17 %); type: functional; details: read-out: Activity
[10] = test system: MDA-MB-231; test: Induction of autophagy in human MDA-MB-231 cells assessed as increase of beclin 1 expression after 24 hrs by Western blot assay; type: functional, cell-based; details: dose 1.25-5 µM
[11] = test system: MDA-MB-231; test: Induction of apoptosis in human MDA-MB-231 cells assessed as late apoptotic cells at 1.25 microM after 24 hrs by Annexin-V/PI staining based flow cytometry (Rvb= 2.46%); type: functional
[12] = test system: MDA-MB-231; test: Induction of autophagy in human MDA-MB-231 cells assessed as increase of LC3-II expression after 24 hrs by Western blot assay; type: functional, cell-based; details: dose 1.25-5 µM
[13] = test system: MDA-MB-231; test: Induction of apoptosis in human MDA-MB-231 cells assessed as necrotic cells at 2.5 microM after 24 hrs by Annexin-V/PI staining based flow cytometry (Rvb= 1.22%); type: functional
[14] = test system: MDA-MB-231; test: Inhibition of ATAD2 in human MDA-MB-231 cells by measuring c-myc protein level at 1.25 to 5 uM for 24 hrs by Western blot analysis; type: functional, cell-based; details: dose 1.25-5 µM; procedure, shortened: as §2
[15] = test system: MDA-MB-231; test: Induction of apoptosis in human MDA-MB-231 cells assessed as necrotic cells at 1.25 microM after 24 hrs by Annexin-V/PI staining based flow cytometry (Rvb= 1.22%); type: functional
[16] = test system: MDA-MB-231; test: Induction of autophagy in human MDA-MB-231 cells assessed as downregulation of AKT expression at 1.25 to 5 uM for 24 hrs by Western blot assay; type: functional, cell-based; details: dose 1.25-5 µM
[17] = test system: MDA-MB-231; test: Induction of apoptosis in human MDA-MB-231 cells assessed as reduction of Bcl-2 expression after 24 hrs by Western blot assay; type: functional, cell-based; details: dose 1.25-5 µM; procedure, shortened: as §3
[18] = test system: MDA-MB-231; test: Induction of autophagy in human MDA-MB-231 cells assessed as downregulation of mTOR expression at 1.25 to 5 uM for 24 hrs by Western blot assay; type: functional, cell-based; details: dose 1.25-5 µM; procedure, shortened: as §4
[19] = test system: MDA-MB-231; test: Inhibition of ATAD2 in human MDA-MB-231 cells by measuring reduction in color intensity at 2.5 uM by immuno chemistry analysis; type: functional, cell-based; procedure, shortened: as §1
[20] = test system: MDA-MB-231; test: Induction of apoptosis in human MDA-MB-231 cells assessed as necrotic cells at 5 microM after 24 hrs by Annexin-V/PI staining based flow cytometry (Rvb= 1.22%); type: functional
[21] = test system: MDA-MB-231; test: Induction of apoptosis in human MDA-MB-231 cells assessed as reduction of cleavage of caspase 8 after 24 hrs by Western blot assay; type: functional, cell-based; details: dose 1.25-5 µM; procedure, shortened: as §3
[22] = test system: MDA-MB-231; test: Induction of autophagy in human MDA-MB-231 cells assessed as increase of ULK1 expression after 24 hrs by Western blot assay; type: functional, cell-based; details: dose 1.25-5 µM
[23] = test system: MDA-MB-231; test: Induction of apoptosis in human MDA-MB-231 cells assessed as reduction of cleavage of caspase 3 after 24 hrs by Western blot assay; type: functional, cell-based; details: dose 1.25-5 µM; procedure, shortened: as §3
[24] = test system: MDA-MB-231; test: Induction of apoptosis in human MDA-MB-231 cells assessed as early apoptotic cells at 5 microM after 24 hrs by Annexin-V/PI staining based flow cytometry (Rvb= 3.14 %); type: functional
[25] = test system: MDA-MB-231; test: Induction of apoptosis in human MDA-MB-231 cells assessed as early apoptotic cells at 2.5 microM after 24 hrs by Annexin-V/PI staining based flow cytometry (Rvb= 3.14 %); type: functional
[26] = test system: MDA-MB-231; test: Induction of apoptosis in human MDA-MB-231 cells assessed as early apoptotic cells at 1.25 microM after 24 hrs by Annexin-V/PI staining based flow cytometry (Rvb= 3.14 %); type: functional
[27] = test system: MDA-MB-231; test: Induction of autophagy in human MDA-MB-231 cells assessed as increase of p-ULK1 expression after 24 hrs by Western blot assay; type: functional, cell-based; details: dose 1.25-5 µM
[28] = test system: MDA-MB-231; test: Induction of autophagy in human MDA-MB-231 cells assessed as degradation of SQSTM1/p62 after 24 hrs by Western blot assay; type: functional, cell-based; details: dose 1.25-5 µM
[29] = test system: MDA-MB-231; test: Induction of autophagy in human MDA-MB-231 cells assessed as downregulation of PI3K expression at 1.25 to 5 uM for 24 hrs by Western blot assay; type: functional, cell-based; details: dose 1.25-5 µM; procedure, shortened: as §4
[30] = biological target: T1, ATPase family AAA domain-containing protein 2 (Homo sapiens, UniProt Q6PL18); test: Inhibitory activity against ATAD2 (unknown origin) at bromodomain incubated for 180 min by Tr-FRET assay
T1 sequence (Q6PL18 whole entry): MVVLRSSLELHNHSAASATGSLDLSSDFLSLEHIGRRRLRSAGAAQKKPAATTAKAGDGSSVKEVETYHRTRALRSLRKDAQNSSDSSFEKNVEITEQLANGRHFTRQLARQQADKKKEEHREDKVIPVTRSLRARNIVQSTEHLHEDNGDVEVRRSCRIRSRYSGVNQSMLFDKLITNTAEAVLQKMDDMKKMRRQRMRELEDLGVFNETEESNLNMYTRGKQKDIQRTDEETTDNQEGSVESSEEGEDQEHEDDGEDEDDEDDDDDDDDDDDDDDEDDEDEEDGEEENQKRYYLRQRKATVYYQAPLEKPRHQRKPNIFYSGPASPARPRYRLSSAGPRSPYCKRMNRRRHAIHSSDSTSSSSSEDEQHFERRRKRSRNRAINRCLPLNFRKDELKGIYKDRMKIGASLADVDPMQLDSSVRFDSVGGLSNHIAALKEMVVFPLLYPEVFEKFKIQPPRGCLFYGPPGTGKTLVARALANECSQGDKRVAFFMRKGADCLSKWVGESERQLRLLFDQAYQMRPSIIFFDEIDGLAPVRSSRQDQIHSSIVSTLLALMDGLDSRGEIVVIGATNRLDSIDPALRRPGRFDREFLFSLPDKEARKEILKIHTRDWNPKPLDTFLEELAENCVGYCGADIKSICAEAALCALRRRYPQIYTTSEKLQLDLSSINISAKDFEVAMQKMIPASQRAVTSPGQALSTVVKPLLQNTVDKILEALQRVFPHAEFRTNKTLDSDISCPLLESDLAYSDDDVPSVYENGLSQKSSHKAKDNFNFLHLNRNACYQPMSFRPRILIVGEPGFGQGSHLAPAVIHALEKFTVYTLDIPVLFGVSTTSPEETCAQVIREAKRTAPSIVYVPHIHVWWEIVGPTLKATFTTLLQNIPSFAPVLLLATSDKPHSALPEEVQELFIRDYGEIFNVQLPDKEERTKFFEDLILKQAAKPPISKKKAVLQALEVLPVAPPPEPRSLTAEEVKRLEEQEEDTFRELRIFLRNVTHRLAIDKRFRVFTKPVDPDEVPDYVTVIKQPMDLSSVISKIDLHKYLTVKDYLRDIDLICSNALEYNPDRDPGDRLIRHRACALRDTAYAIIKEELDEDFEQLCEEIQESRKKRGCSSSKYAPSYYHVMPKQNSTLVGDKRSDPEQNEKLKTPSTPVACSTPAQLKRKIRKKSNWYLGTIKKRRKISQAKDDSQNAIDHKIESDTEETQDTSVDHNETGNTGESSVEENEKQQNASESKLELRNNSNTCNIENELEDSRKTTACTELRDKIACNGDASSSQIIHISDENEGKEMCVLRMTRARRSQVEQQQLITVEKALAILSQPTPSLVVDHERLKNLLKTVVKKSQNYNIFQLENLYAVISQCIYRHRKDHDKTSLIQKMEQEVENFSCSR
Procedure, shortened: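 Recombinant ATAD2 bromodomain and BET ligand read by TR-FRET. Compounds diluted in DMSO, then 20-fold in 5% DMSO in reaction buffer; 2 µl added per 20 µl reaction. Incubated 180 min, then acceptor/donor fluorescence ratio read. Each concentration run in duplicate.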

Compound: CC1=C(C#N)c2nc(N)c(C#N)c(C)c2/C1=C\c1ccc(-c2cc(C(=O)O)ccc2Cl)o1
- inhibition [1]: Active
- Activity [2]: Active
- viability at 2.5 µM [3]: 84.7%
- Activity [4]: 10.01%
- Activity [5]: Active
- Activity [6]: Active
- Activity [7]: 3.92%
- Activity [8]: Active
- viability at 5 µM [9]: 60.1%
- Activity [10]: Active
- Activity [11]: 2.89%
- Activity [12]: Active
- Activity [13]: 3.67%
- Activity [14]: Active
- Activity [15]: 1.55%
- Activity [16]: Active
- Activity [17]: Active
- Activity [18]: Active
- Activity [19]: Active
- Activity [20]: 5.98%
- Activity [21]: Active
- Activity [22]: Dose-Dependent Effect
- Activity [23]: Active
- Activity [24]: 23.86%
- Activity [25]: 7.76%
- Activity [26]: 5.24%
- Activity [27]: Dose-Dependent Effect
- Activity [28]: Active
- Activity [29]: Active

Compound: COc1cc(Cl)c(C(=O)N[C@H](CN[C@H]2CC[C@@H](N)CC2)Cc2ccc(C#N)cc2)cc1-c1ccc(CN[C@H](C)c2ccc(C)cc2)o1
- IC50 [30]: 242 nM
